Data reported in PMC8463927 (Journal of Advanced Research, 2021).

Experiments:
RAW264.7 cells [1] = experiment: cAMP and CREB phosphorylation in RAW264.7 cells; format: cell-based, murine; conditions: for effect on arctigenin-induced phosphorylation of CREB: 10 μM with arctigenin 100 μM
How it was run: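 RAW264.7 cells were exposed to test compound for 15 min under LPS (1 μg/mL) induction, or at 100 μM alongside H89 (10 μM) and/or forskolin (10 μM). Lysates were BCA-normalised and run on 10% SDS-PAGE and nitrocellulose, probed overnight at 4 °C, and detected by chemiluminescence. Intracellular cAMP was measured in 0.1 M HCl lysates by direct ELISA. Mean ± SEM, n = 3.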

PDK1 = biological target: T1, PDK1 (Homo sapiens, UniProt O15530); experiment: PDK1 kinase assay; format: biochemical; conditions: compared with GSK2334470
T1 sequence (O15530 1-556): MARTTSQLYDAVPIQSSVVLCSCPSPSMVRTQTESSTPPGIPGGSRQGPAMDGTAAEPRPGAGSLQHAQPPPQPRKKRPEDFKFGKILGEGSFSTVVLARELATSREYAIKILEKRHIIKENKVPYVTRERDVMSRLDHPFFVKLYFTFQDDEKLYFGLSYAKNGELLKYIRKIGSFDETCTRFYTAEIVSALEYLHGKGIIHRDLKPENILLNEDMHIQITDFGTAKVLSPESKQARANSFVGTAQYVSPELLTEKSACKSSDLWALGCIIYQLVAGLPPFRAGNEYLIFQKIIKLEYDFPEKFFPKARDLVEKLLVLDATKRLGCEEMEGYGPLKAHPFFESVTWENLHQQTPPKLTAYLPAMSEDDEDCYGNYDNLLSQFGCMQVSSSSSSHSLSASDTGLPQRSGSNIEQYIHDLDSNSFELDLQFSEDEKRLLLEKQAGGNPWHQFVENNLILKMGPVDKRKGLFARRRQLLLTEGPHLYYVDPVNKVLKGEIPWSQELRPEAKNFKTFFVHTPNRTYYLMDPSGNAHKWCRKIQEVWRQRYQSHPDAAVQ

[2] = cited from earlier work
RAW264.7 cells [3] = experiment: Cytotoxicity on RAW264.7 cells; format: cell-based, murine; conditions: 24 h, CCK8
[4] = tested on: IMQ-induced murine psoriasis; experiment: IMQ-induced murine psoriatic skin lesions; format: in vivo, BALB/c mice
How it was run: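 Female BALB/c mice (6–8 weeks, 20–22 g), dorsal skin shaved, got 62.5 mg daily of […] IMQ cream topically for 7 days; groups (n = 7) were normal, IMQ only, and IMQ plus 5% test compound cream. PASI scored blind by 3 investigators. Read-outs: skin cAMP-specific PDE activity normalised to total protein, Ki-67 immunohistochemistry, serum Luminex 17-plex, skin RT-PCR (ΔΔCt), and skin-cell flow cytometry after collagenase IV digestion. Mean ± SEM.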

[5] = tested on: LPS-induced RAW264.7 cells; experiment: Inflammatory mediators in LPS-induced RAW264.7 cells; format: cell-based, murine
How it was run: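 RAW264.7 cells in DMEM with 10% FBS at 37 °C and 5% CO₂ were given test compound (100, 30, 10 μM) with LPS (1 μg/mL). Cells were lysed after 3 h for SYBR Green RT-PCR (ΔΔCt). Supernatants were kept for TNF-α and IL-6 ELISA and NO measurement.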

[6] = Arctigenin concentration in inflamed skin tissues; format: in vivo, mice; conditions: topical application
[7] = tested on: LPS-stimulated human PBMCs; experiment: LPS-induced TNF-α production in human PBMCs; format: cell-based; conditions: PBMC, read-out: IC50 on LPS-induced production of TNF-α
How it was run: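 Purchased human PBMCs (1 × 10⁶/well) in RPMI-1640 with 10% FBS and 2 mM L-glutamine were stimulated with LPS in the presence of test compound. TNF-α production was measured.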

PDE4 = experiment: Enzymatic activity of cAMP-specific PDE4 in RAW264.7 cells; format: cell-based, murine; conditions: RAW264.7 and LPS-stimulated RAW264.7 cells
PDE4D catalytic domain = PDE4D catalytic domain (Homo sapiens, UniProt Q08499); experiment: PDEs enzyme assay; format: biochemical
How it was run: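 Purified PDE4D catalytic domain. Activity was read as hydrolysis of [³H]-cAMP to [³H]-AMP by scintillation proximity assay.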

PDE4D catalytic domain, sequence (Q08499 386-715 limits assumed): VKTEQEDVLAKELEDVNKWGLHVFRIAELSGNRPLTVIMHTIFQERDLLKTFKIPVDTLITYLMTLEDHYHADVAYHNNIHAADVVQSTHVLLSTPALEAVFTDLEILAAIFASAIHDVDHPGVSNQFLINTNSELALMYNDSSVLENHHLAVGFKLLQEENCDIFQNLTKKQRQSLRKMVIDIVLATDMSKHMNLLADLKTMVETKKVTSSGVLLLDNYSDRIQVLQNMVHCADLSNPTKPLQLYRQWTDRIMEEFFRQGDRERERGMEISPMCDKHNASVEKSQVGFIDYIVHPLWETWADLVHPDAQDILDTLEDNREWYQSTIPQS

In the case of `O=S(=O)(NCCNC/C=C/c1ccc(Br)cc1)c1cccc2cnccc12` [H89, reference compound], the “effect on arctigenin-induced phosphorylation of CREB” value (RAW264.7 cells [1]; 15 min) is reported as “obviously blocked the effects of arctigenin on phosphorylation of CREB”.
In the case of `COc1cc(C[C@H]2C(=O)OC[C@@H]2Cc2ccc(OC)c(OC)c2)ccc1O` [Arctigenin], the “inhibition on PDK1” value (PDK1) is listed as “negligible”, the plasma concentration ([2]; oral administration, several animal species, ref [4], [35]) is listed as “undetectable” and the “tissue accumulation in brain” value ([2]; ref [34]) is listed as “lower than that in intestine, liver, kidney, lung, and heart”. For the same molecule, the cytotoxicity (RAW264.7 cells [3]) was “not associated with the cytotoxicity”, the “phosphorylation of CREB” value (RAW264.7 cells [1]; 15 min, western blot) was “led to the phosphorylation of CREB” and the “intracellular cAMP” value (RAW264.7 cells [1]; 30 min, concentration-dependent) was “significant elevation of intracellular cAMP”. For the same molecule, the “serum IL-10” value ([4]; Luminex assay) was “promote the secretion of IL-10”, the serum inflammatory cytokines ([4]; Luminex assay) was “reduce the production of inflammatory cytokines” and the “CCR6 and CXCR3 on CD45+ leukocytes” value ([4]; flow cytometry) was “suppressed the protein expression of CCR6 and CXCR3”. For the same molecule, the “skin myeloid cells, macrophages, neutrophils, DCs” value ([4]; flow cytometry) was “decreased when treated with arctigenin”, the “skin-infiltrated leukocytes, APCs, T cells, γδT cells” value ([4]; flow cytometry) was “reduced upon arctigenin treatment” and the “expression of chemokines in inflamed skins” value ([4]; gene expression) was “suppress the expression of chemokines”. For the same molecule, the “expression of inflammatory cytokines in inflamed tissues” value ([4]; mRNA level) was “extensively attenuated”, the “Ki-67 positive staining in the epidermis” value ([4]; topical 5% arctigenin cream) was “reduced” and the “activity of cAMP-specific PDEs in skins” value ([4]; topical 5% arctigenin cream) was “obviously reversed”. For the same molecule, the “cumulative PASI scores” value ([4]; topical 5% arctigenin cream) was “decreased the cumulative PASI scores”, the “skin level of cAMP” value ([4]; topical 5% arctigenin cream) was “upregulate the skin level of cAMP” and the “splenomegaly (spleen index)” value ([4]; topical 5% arctigenin cream) was “ameliorate the concomitant splenomegaly”. The epidermal thickening ([4]; topical 5% arctigenin cream, H&E) was “dramatically improved the epidermal thickening”, the body weight loss ([4]; topical 5% arctigenin cream, daily) was “significantly reversed the body weight loss” and the “therapeutic effect, topical vs oral” value ([4]; topical 5% cream vs oral 100 mg/kg) was “better therapeutic effect”. The “phosphorylation of CREB in skins” value ([4]; western blot) was “promote the phosphorylation of CREB”, the “production of TNF-α and IL-6” value ([5]; 100, 30, and 10 μM, LPS 24 h, ELISA, dose-dependent) was “reduce the production of TNF-α and IL-6” and the “mRNA expression level of TNF-α and IL-6” value ([5]; LPS 3 h, RT-PCR) was “decreased the mRNA expression level”. The “iNOS and COX-2 mRNA” value ([5]; concentration-dependent) was “downregulated”, the “concentration in the inflamed skin tissues” value [6] was 29.67 ± 15.42 μg/g skin samples and the IC50 [7] was 35.2 ± 6.01 µM. For the same molecule, the “enzymatic activity of PDE4 in cells” value (PDE4) was “inhibit the enzymatic activity of PDE4 in the concentration-dependent manner” and the IC50 (PDE4D catalytic domain) was 3.76 ± 0.28 µM.
In the case of `C=C[C@@]1(C)CC(=O)[C@]2(O)[C@@]3(C)[C@@H](O)CCC(C)(C)[C@@H]3[C@H](O)[C@H](OC(C)=O)[C@@]2(C)O1` [forskolin, reference compound], the “effect on arctigenin-induced phosphorylation of CREB” value (RAW264.7 cells [1]; 15 min) is reported as “further enhance the effects of arctigenin on promoting the phosphorylation of CREB”.
